According to ChEMBL document CHEMBL3297731, “The design and discovery of water soluble 4-substituted-2,6-dimethylfuro[2,3-d]pyrimidines as multitargeted receptor tyrosine kinase inhibitors and microtubule targeting antitumor agents” (Bioorg Med Chem, 2014):
The source made the active and inactive calls. No cut-off for these calls is given here.

Key:
[1] = system: 4T1; assay: Antitumor activity against luciferase/GFP-tagged mouse 4T1 cells allografted in BALBc/J mouse assessed as reduction in primary tumor growth at 35 mg/kg twice weekly starting at day 7 and continuing to day 32; type: functional, organism-based; parameters: dose 35 mg/kg
In short: (§1)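 750 4T1-Luc2/GFP cells (>98% GFP+) in PBS/1 mM EDTA implanted into fat pad #4 of 8 wk female BALB/c mice. MTD doses given twice weekly (docetaxel weekly), day 7 to day 32; DMSO/solutol-15/D5W vehicle. Calipers, ellipsoid volume; weights before each dose; 7-10 mice per group; lungs imaged fresh by fluorescence at day 33.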

[2] = system: MDA-MB-231; assay: Cytotoxicity against human triple negative MDA-MB-231 cells; type: functional, cell-based
[3] = system: MCF7; assay: Cytotoxicity against human taxoid-resistant MCF7 cells; type: functional, cell-based
[4] = system: MCF7; assay: Cytotoxicity against human ER-positive MCF7 cells; type: functional, cell-based
[5] = in vivo; conditions: BALBc/J, mouse
[6] = system: MDA-MB-435; assay: Cytotoxicity against human MDA-MB-435 cells; type: functional, cell-based
[7] = system: MDA-MB-468; assay: Cytotoxicity against human triple negative MDA-MB-468 cells; type: functional, cell-based
[8] = system: HUVEC; assay: Cytotoxicity against HUVEC; type: cell-based; conditions: Homo sapiens
[9] = system: 4T1; assay: Cytotoxicity against mouse triple negative 4T1 cells; type: functional, cell-based
[10] = system: MDA-MB-435; assay: Antiproliferative activity against human MDA-MB-435 cells; type: functional, cell-based
[11] = system: Chorioallantoic membrane; assay: Antiangiogenic activity in fertile leghorn chicken egg Chorioallantoic membrane assessed as inhibition of human VEGF-165/bFGF-induced angiogenesis after 48 hrs by CAM assay; type: functional, tissue-based; conditions: Gallus gallus
[12] = target: Platelet-derived growth factor receptor beta (Homo sapiens, UniProt P09619); assay: Inhibition of PDGFRbeta in human SH-SY5Y cells by phosphotyrosine ELISA assay; type: cell-based
Chain of Platelet-derived growth factor receptor beta (P09619 whole entry): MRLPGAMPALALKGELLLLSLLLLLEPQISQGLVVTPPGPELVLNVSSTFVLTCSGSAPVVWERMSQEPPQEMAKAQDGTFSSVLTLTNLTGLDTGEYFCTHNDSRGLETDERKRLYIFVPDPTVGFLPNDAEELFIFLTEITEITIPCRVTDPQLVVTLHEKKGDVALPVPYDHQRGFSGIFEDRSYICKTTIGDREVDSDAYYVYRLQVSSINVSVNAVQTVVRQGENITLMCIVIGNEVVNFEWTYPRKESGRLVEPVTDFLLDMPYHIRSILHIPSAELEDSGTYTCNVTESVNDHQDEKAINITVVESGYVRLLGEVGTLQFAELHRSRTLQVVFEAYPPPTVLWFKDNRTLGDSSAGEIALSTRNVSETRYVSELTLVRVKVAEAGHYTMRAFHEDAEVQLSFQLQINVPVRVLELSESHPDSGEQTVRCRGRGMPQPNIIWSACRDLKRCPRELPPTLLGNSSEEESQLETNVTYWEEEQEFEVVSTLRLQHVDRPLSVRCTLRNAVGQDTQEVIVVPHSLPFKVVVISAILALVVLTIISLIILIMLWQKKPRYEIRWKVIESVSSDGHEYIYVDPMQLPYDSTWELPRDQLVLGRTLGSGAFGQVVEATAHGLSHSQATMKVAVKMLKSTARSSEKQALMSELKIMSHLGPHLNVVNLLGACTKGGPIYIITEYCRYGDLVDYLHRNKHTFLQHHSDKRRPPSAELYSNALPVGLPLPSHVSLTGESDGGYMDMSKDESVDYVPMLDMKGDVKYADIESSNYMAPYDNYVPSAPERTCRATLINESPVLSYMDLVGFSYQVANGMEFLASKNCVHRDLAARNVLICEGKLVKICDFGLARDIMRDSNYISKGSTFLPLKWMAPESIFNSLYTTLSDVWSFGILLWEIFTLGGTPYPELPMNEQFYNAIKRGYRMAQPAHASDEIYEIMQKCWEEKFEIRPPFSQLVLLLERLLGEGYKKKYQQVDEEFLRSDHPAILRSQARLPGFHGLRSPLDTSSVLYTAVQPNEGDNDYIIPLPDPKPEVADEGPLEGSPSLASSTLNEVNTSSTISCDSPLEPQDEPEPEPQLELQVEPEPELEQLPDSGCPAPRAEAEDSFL

[13] = target: Vascular endothelial growth factor receptor 2 (Homo sapiens, UniProt P35968); type: cell-based, U-251
Chain of Vascular endothelial growth factor receptor 2 (P35968 whole entry): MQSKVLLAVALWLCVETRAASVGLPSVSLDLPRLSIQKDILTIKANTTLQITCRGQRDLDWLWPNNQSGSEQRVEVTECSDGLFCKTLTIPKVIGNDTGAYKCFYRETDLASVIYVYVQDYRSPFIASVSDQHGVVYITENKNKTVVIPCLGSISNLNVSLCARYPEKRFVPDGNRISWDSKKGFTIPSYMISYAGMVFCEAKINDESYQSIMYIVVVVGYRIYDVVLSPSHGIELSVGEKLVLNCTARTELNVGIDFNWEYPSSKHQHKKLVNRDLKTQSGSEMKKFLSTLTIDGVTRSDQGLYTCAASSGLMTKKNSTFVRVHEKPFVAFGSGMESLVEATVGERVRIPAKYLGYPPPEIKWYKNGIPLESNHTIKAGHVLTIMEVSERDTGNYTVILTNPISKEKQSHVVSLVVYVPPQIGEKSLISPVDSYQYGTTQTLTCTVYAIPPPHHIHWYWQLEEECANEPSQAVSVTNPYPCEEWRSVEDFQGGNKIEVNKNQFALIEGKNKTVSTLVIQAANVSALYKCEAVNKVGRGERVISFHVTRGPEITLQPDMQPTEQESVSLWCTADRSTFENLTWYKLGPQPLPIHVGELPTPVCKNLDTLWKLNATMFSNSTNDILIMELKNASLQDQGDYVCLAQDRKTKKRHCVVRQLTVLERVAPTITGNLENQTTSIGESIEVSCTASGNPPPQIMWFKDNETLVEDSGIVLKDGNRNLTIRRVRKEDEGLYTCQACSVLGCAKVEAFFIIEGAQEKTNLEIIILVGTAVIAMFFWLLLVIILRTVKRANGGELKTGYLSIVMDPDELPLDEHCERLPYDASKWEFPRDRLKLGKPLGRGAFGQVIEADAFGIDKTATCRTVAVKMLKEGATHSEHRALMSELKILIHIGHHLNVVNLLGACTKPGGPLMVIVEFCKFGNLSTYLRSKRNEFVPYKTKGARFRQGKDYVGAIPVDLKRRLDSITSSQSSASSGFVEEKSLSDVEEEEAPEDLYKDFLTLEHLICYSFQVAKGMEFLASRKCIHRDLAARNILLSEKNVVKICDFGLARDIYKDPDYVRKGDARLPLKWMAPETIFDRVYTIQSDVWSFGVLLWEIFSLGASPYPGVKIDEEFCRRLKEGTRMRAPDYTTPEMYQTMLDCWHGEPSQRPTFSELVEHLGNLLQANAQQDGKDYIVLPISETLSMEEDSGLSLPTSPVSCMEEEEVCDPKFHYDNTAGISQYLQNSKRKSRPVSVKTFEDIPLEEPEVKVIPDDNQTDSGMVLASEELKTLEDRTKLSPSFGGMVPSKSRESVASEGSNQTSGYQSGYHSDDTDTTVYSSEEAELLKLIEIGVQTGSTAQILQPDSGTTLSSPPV

[14] = target: Epidermal growth factor receptor (Homo sapiens, UniProt P00533); type: cell-based, A-431
Chain of Epidermal growth factor receptor (P00533 whole entry): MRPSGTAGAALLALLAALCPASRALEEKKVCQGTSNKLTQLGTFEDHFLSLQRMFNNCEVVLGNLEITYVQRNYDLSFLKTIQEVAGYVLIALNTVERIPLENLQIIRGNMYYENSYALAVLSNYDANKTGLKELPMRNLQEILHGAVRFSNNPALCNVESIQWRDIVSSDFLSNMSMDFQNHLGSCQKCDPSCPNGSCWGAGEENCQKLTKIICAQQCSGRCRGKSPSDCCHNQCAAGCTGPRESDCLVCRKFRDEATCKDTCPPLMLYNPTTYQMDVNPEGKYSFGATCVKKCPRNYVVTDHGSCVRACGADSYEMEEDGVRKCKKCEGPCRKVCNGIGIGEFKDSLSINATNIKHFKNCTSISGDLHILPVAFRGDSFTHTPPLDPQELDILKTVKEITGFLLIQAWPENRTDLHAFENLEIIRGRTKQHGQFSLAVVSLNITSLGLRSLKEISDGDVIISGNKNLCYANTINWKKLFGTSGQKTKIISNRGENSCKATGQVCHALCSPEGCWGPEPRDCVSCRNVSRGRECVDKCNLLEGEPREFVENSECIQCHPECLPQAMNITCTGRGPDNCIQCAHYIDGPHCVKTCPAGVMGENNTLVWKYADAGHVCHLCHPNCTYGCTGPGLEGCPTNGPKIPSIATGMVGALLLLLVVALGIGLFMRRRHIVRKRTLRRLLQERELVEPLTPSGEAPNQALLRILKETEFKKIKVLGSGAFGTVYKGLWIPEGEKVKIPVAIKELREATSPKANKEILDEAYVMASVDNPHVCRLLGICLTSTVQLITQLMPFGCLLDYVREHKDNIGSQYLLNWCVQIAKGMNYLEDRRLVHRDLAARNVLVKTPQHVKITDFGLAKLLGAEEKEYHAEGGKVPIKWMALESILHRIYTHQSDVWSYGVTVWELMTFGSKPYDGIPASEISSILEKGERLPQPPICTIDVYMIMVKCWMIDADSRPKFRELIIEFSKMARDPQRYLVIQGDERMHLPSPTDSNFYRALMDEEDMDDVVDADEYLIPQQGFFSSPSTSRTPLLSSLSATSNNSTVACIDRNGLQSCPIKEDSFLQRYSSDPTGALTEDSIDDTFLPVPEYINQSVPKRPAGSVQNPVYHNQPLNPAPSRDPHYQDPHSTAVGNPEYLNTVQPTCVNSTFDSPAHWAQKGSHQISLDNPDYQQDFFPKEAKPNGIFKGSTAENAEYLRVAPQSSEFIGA

[15] = system: A-431; assay: Cytotoxicity against human A431 cells by SRB assay; type: functional, cell-based
[16] = system: HeLa; assay: Antiproliferative activity against human HeLa cells expressing beta3-tubulin; type: functional, cell-based
[17] = system: SK-OV-3; assay: Antiproliferative activity against human SKOV3 cells; type: functional, cell-based
[18] = system: HeLa; assay: Antiproliferative activity against human HeLa cells; type: functional, cell-based
[19] = system: SK-OV-3; assay: Antiproliferative activity against human SKOV3 cells expressing MDR1/M-6-6; type: functional, cell-based
[20] = system: Mus musculus; assay: Toxicity in luciferase/GFP-tagged mouse 4T1 cells allografted in BALBc/J mouse assessed as body weight loss at 50 mg/kg twice weekly starting at day 7 and continuing to day 32; type: organism-based; parameters: dose 50 mg/kg; conditions: in vivo; in short: as §1
[21] = system: Mus musculus; assay: Toxicity in human MDA-MB-435 cells […] assessed as increase in body weight at 50 mg/kg; type: organism-based; parameters: dose 50 mg/kg; conditions: in vivo
[22] = system: MDA-MB-435 (Homo sapiens); assay: Induction of apoptosis in human MDA-MB-435 cells assessed as PARP cleavage at 75 nM after 18 hrs by Western blot analysis
[23] = system: MDA-MB-435; assay: Antitumor activity against human MDA-MB-435 cells […] assessed as decrease in tumor vascular density at 50 mg/kg by CD31/PECAM-1 immunohistochemical staining; type: functional, organism-based; parameters: dose 50 mg/kg
[24] = system: 4T1; assay: Antitumor activity against luciferase/GFP-tagged mouse 4T1 cells allografted in BALBc/J mouse assessed as reduction in primary tumor growth at 50 mg/kg twice weekly starting at day 7 and continuing to day 32; type: functional, organism-based; parameters: dose 50 mg/kg; in short: as §1
[25] = system: MDA-MB-435 (Homo sapiens); assay: Induction of apoptosis in human MDA-MB-435 cells assessed as PARP cleavage at 75 nM after 18 to 36 hrs by Western blot analysis
[26] = system: HeLa; assay: Cell cycle arrest in human HeLa cells assessed as accumulation at G2/M phase at 40 to 50 nM after 18 hrs by flow cytometric analysis; type: functional, cell-based
In short: (§2)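 HeLa cells allowed to adhere 24 h, then drug-treated (18 h per legend; harvest stated 24 h in methods). Stained with Krishan's reagent; DNA content measured by flow cytometry.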

[27] = system: HeLa; assay: Cell cycle arrest in human HeLa cells assessed as effect on accumulation at G1 phase at 40 to 50 nM after 18 hrs by flow cytometric analysis; type: functional, cell-based; in short: as §2
[28] = system: 4T1; assay: Antitumor activity against luciferase/GFP-tagged mouse 4T1 cells allografted in BALBc/J mouse assessed as reduction in number of lung metastases at 50 mg/kg twice weekly starting at day 7 and continuing to day 32; type: functional, organism-based; parameters: dose 50 mg/kg; in short: as §1
[29] = system: MDA-MB-435; assay: Antitumor activity against human MDA-MB-435 cells […] assessed as decrease in tumor growth at 50 mg/kg relative to untreated control; type: functional, organism-based; parameters: dose 50 mg/kg
[30] = target: Tubulin (Sus scrofa) (UniProt P02554+P02550); conditions: 5 uM
Chain of Tubulin (Sus scrofa) (P02550 whole entry, looked up): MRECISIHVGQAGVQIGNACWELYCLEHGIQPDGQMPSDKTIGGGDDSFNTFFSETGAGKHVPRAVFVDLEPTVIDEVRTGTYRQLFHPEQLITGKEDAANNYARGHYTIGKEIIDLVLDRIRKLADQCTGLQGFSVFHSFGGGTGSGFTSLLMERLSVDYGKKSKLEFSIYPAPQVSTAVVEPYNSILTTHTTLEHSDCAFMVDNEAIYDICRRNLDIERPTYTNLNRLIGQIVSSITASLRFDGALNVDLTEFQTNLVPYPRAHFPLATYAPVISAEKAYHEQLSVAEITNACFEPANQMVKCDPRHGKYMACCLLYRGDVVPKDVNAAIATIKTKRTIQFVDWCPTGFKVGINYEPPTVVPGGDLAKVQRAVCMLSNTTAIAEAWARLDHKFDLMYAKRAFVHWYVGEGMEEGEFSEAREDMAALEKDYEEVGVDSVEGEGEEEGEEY
Chain of Tubulin (Sus scrofa) (P02554 whole entry, looked up): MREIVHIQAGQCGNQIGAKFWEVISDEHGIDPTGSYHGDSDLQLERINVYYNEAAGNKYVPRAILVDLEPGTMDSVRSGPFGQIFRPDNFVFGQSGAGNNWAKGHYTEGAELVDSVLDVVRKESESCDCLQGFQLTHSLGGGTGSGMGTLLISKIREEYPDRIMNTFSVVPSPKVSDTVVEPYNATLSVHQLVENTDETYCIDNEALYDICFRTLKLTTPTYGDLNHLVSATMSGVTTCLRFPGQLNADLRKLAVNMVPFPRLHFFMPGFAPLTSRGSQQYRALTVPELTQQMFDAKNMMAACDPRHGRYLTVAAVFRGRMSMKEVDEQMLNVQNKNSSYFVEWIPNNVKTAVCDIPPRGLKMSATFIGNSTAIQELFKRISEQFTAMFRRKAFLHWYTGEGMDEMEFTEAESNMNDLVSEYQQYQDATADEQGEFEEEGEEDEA

[31] = system: 4T1; assay: Antitumor activity against luciferase/GFP-tagged mouse 4T1 cells allografted in BALBc/J mouse assessed as reduction in tumor size at 50 mg/kg twice weekly starting at day 7 and continuing to day 32; type: functional, organism-based; parameters: dose 50 mg/kg; in short: as §1
[32] = system: HeLa; assay: Cell cycle arrest in human HeLa cells assessed as accumulation at G2/M phase after 18 hrs by flow cytometric analysis; type: functional, cell-based; in short: as §2
[33] = Growth inhibition of human MOLT4 cells by SRB assay; type: functional; conditions: MOLT-4
[34] = target: Tubulin (Sus scrofa, UniProt P02554+P02550); assay: Inhibition of pig brain tubulin polymerization by spectrophotometric analysis

SMILES: CC(=O)O[C@@]12CO[C@@H]1C[C@H](O)[C@@]1(C)C(=O)[C@H](O)C3=C(C)[C@@H](OC(=O)[C@H](O)[C@@H](NC(=O)OC(C)(C)C)c4ccccc4)C[C@@](O)([C@@H](OC(=O)c4ccccc4)[C@H]21)C3(C)C.O.O.O [DOCETAXEL]
- inhibition [1]: Active
- IC50 [2]: 16 nM
- IC50 [3]: > 1000 nM
- IC50 [4]: 59.3 nM
- MTD [5]: 35 mg/kg
- IC50 [6]: 2.7 nM
- IC50 [7]: 69.1 nM
- IC50 [8]: 56.7 nM
- IC50 [9]: 63.4 nM

SMILES: CC(=O)O[C@H]1C(=O)[C@@]2(C)[C@H]([C@H](OC(=O)c3ccccc3)[C@]3(O)C[C@H](OC(=O)[C@H](O)[C@@H](NC(=O)c4ccccc4)c4ccccc4)C(C)=C1C3(C)C)[C@]1(OC(C)=O)CO[C@@H]1C[C@@H]2O [PACLITAXEL]
- IC50 [10]: 1.93 nM

SMILES: C#Cc1cccc(Nc2nc(C)nc3oc(C)cc23)c1
- IC50 [11]: 18200 nM
- IC50 [12]: 16.2 nM
- IC50 [13]: 76.3 nM
- IC50 [14]: 30 nM

SMILES: CCN(CC)CCNC(=O)c1c(C)[nH]c(/C=C2\C(=O)Nc3ccc(F)cc32)c1C [SUNITINIB]
- IC50 [2]: 22.3 nM
- IC50 [3]: 29.3 nM
- IC50 [4]: 27.1 nM
- IC50 [6]: 9.7 nM
- IC50 [7]: 6.1 nM
- IC50 [8]: 11.8 nM
- IC50 [9]: 16 nM

SMILES: CS(=O)(=O)CCNCc1ccc(-c2ccc3ncnc(Nc4ccc(OCc5cccc(F)c5)c(Cl)c4)c3c2)o1 [LAPATINIB]
- IC50 [2]: 20 nM
- IC50 [4]: 64.9 nM
- IC50 [6]: 29.7 nM
- IC50 [7]: 83.2 nM
- IC50 [9]: 10.4 nM

SMILES: COc1ccc(Nc2nc(C)nc3oc(C)cc23)cc1
- IC50 [12]: 63.5 nM
- IC50 [13]: 43.1 nM
- IC50 [14]: 42.2 nM

SMILES: Cc1nc(Nc2cccc3[nH]ccc23)c2cc(C)oc2n1
- IC50 [11]: 22600 nM
- IC50 [12]: 28.3 nM
- IC50 [13]: 102 nM
- IC50 [14]: 90.2 nM

SMILES: COc1cccc2c1C(=O)c1c(O)c3c(c(O)c1C2=O)C[C@@](O)(C(=O)CO)C[C@@H]3O[C@H]1C[C@H](N)[C@H](O)[C@H](C)O1 [DOXORUBICIN]
- IC50 [15]: 1.35 nM

SMILES: CCN(c1ccc(OC)cc1)c1nc(C)nc2oc(C)cc12
- IC50 [10]: 137 nM
- IC50 [16]: 206 nM
- IC50 [17]: 228 nM
- IC50 [18]: 167 nM
- IC50 [11]: 19200 nM
- IC50 [19]: 270 nM
- IC50 [12]: 27.1 nM
- IC50 [13]: 10.6 nM
- IC50 [14]: 70.7 nM

SMILES: Cc1nc(Nc2ccc(Cl)cc2)c2cc(C)oc2n1
- IC50 [13]: 70.2 nM
- IC50 [14]: 102 nM

SMILES: COc1ccc(N(c2nc(C)nc3oc(C)cc23)C(C)C)cc1
- IC50 [10]: 3000 nM
- IC50 [16]: 4070 nM
- IC50 [17]: 3800 nM
- IC50 [18]: 2900 nM
- IC50 [11]: 18900 nM
- IC50 [19]: 7400 nM
- IC50 [12]: 23.1 nM
- IC50 [13]: 15.6 nM
- IC50 [14]: 84.4 nM

SMILES: Cc1nc(Nc2ccccc2)c2cc(C)oc2n1
- IC50 [14]: 113 nM

SMILES: CCCCN(c1ccc(OC)cc1)c1nc(C)nc2oc(C)cc12
- IC50 [10]: > 10000 nM
- IC50 [16]: > 10000 nM
- IC50 [17]: > 10000 nM
- IC50 [18]: > 10000 nM
- IC50 [11]: 32600 nM
- IC50 [19]: > 10000 nM
- IC50 [12]: 56.5 nM
- IC50 [13]: 34.4 nM
- IC50 [14]: 340 nM

SMILES: COc1ccc(N(C)c2nc(C)nc3oc(C)cc23)cc1.Cl
- Activity [20]: Non-toxic
- IC50 [2]: 148 nM
- IC50 [10]: 47 nM
- IC50 [3]: 130 nM
- IC50 [16]: 44.7 nM
- IC50 [18]: 40.6 nM
- IC50 [4]: 138 nM
- Activity [21]: Non-toxic
- MTD [5]: 50 mg/kg
- IC50 [7]: 7.1 nM
- IC50 [8]: 172 nM
- IC50 [9]: 97.9 nM

SMILES: COc1ccc(N(C)c2nc(C)nc3oc(C)cc23)cc1 [listing 1 of 2 here]
- Activity [22]: Active
- Activity [23]: Active
- inhibition [24]: Active
- Activity [25]: Active
- Activity [26]: Active
- Activity [27]: inactive
- inhibition [28]: Active
- inhibition [29]: Active
- inhibition [30]: 86%
- inhibition [31]: Active
- inhibition [32]: Dose-dependent effect

SMILES: Cc1nc(Nc2ccc(F)c(Cl)c2)c2cc(C)oc2n1
- IC50 [13]: 58.2 nM
- IC50 [14]: 30.2 nM

SMILES: CCCN(c1ccc(OC)cc1)c1nc(C)nc2oc(C)cc12
- IC50 [10]: 1400 nM
- IC50 [16]: 1500 nM
- IC50 [17]: 1600 nM
- IC50 [18]: 1240 nM
- IC50 [11]: 16700 nM
- IC50 [19]: 3400 nM
- IC50 [12]: 29.9 nM
- IC50 [13]: 8.5 nM

SMILES: Cc1nc(Nc2cccc3ccccc23)c2cc(C)oc2n1
- IC50 [13]: 32.2 nM
- IC50 [14]: 145 nM

SMILES: COc1ccc(N(C)c2nc(C)nc3oc(C)cc23)cc1 [listing 2 of 2 here]
- GI50 [33]: 67.9 nM
- IC50 [34]: 1900 nM

SMILES: Cc1nc(Nc2ccc(C(F)(F)F)cc2)c2cc(C)oc2n1
- IC50 [12]: 66.1 nM
- IC50 [13]: 66.2 nM
- IC50 [14]: 122 nM
